In ChEMBL document CHEMBL1131312 (J Med Chem, 1998):
Converted amounts (≈) assume the structure as drawn. The source made the active and inactive calls.

What was measured:
[1] = Water solubility of the compound; format: ADME; conditions: for solubility: water, read-out: S; for S: buffer
DNA topoisomerase II [2] = biological target: T1, DNA topoisomerase II (Homo sapiens, UniProt P11388+Q02880); assay: Concentration of compound at which inhibitory activity detected against DNA topoisomerase II; format: protein assay, Drosophila melanogaster
Mus musculus [3] = assay: percent T / C values ([…] / control) against P388 murine leukemia cells at 40 mg/kg dose; format: functional
Procedure, shortened: (§1)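 CDF1 mice over 18 g implanted iv with 10^6 P388 leukemia cells on day 0 and randomized. Single ip dose on day 1, chosen from 2.5, 10, 40 or 160 mg/kg. Survival and clinical signs followed daily; weights taken days 1, 4 and 8. T/C% is median survival of treated over control × 100; 125-175% is the minimum activity level.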

Mus musculus [4] = assay: compound was tested in vivo for inhibition of P388 murine leukemia cells after iv / ip administration.; format: functional; procedure, shortened: as §1
[5] = in vitro inhibitory activity against tubulin polymerization.; design: species or system Ovis aries
L1210 = assay: In vitro cytotoxic activity against murine L1210 leukemia cells.; format: functional, cell-based, Mus musculus
Procedure, shortened: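 Murine L1210 leukemia cells grown in RPMI 1640 with 10% heat-inactivated horse serum at 37 °C, 5% CO2, used within 40 passages (doubling time 8-10 h). Exponentially growing cells (1.5 × 10^5/well) exposed to a concentration range for 48 h, then counted electronically.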

Mus musculus [6] = assay: compound was tested in vivo for inhibition of P388 murine leukemia cells after iv / ip administration at 40 mg/ kg; NA indicates inactive; format: functional, organism-based; design: dose 40 mg/ kg
Procedure, shortened: (§2)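 P388 leukemia cells (10^6/mouse) implanted iv in CDF1 mice (>18 g) on day 0. After randomization, single ip dose on day 1 from the series 2.5, 10, 40, 160 mg/kg. Daily clinical checks and death recorded, weights on days 1, 4, 8. Activity scored as median survival treated/control ×100 (T/C, %), with 125–175% as minimum activity (NCI criteria).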

DNA topoisomerase II [7] = biological target: T1, DNA topoisomerase II; assay: In vitro inhibitory activity against DNA topoisomerase II; format: protein assay, Drosophila melanogaster
Mus musculus [8] = assay: percent T / C values ([…] / control) against P388 murine leukemia cells at 160 mg/kg dose; format: functional; procedure, shortened: as §1
[9] = Water solubility of the compound; insoluble; format: ADME; conditions: buffer
Mus musculus [10] = assay: Compound was tested in vivo for inhibition of P388 murine leukemia cells after iv / ip administration at 40 mg/ kg; NA indicates inactive; format: functional, organism-based; design: dose 40 mg/ kg; procedure, shortened: as §2
[11] = Mus musculus, P388, read-out: ED50

Structure (SMILES)	solubility [1]	EC50 (DNA topoisomerase II [2])	IC50 [5]	IC50 (L1210; Mus musculus, L1210)	further results
COc1cc([C@@H]2c3cc4c(cc3[C@@H](OC3CC(N(C)C)C5OC(C)OCC5O3)[C@H]3COC(=O)[C@H]23)OCO4)cc(OC)c1O (stereo in doubt; 29)	26 mg/mL (≈ 43.4 mM)	> 100000 nM	> 50000 nM	90 nM	T/C max (Mus musculus [3]; 40 mg/kg): 257%; ED50 (Mus musculus [4]): 5 mg/kg
COc1cc([C@@H]2c3cc4c(cc3[C@@H](OC3CC(N(C)C)C5OC(C)OCC5O3)[C@H]3COC(=O)[C@H]23)OCO4)cc(OC)c1O (stereo in doubt; 28)		> 100000 nM			S [1]: 24 mg/mL; T/C max (Mus musculus [3]; 40 mg/kg): 243%; ED50 (Mus musculus [4]): 1.7 mg/kg; IC50 (L1210; l1210): 110 nM
COc1cc([C@@H]2c3cc4c(cc3CC3COC(=O)[C@@H]32)OCO4)cc(OC)c1O (stereo partly specified)			13000 nM		
COc1cc([C@@H]2c3cc4c(cc3[C@H](O)[C@H]3COC(=O)[C@H]23)OCO4)cc(OC)c1OC [PODOFILOX]			3000 nM		
COc1cc([C@@H]2c3cc4c(cc3[C@@H](OC3CC(N)C5OC(C)OCC5O3)[C@H]3COC(=O)[C@H]23)OCO4)cc(OC)c1O (stereo in doubt; 27)		> 100000 nM	> 50000 nM		S [1]: 9 mg/mL; T/C max (Mus musculus [3]): 193%; ED50 (Mus musculus [4]): 1.7 mg/kg; IC50 (L1210; l1210): 70 nM
COc1cc([C@@H]2c3cc4c(cc3[C@@H](OC3CC(N)C(O)C(CN)O3)[C@H]3COC(=O)[C@H]23)OCO4)cc(OC)c1O (stereo partly specified)	42 mg/mL (≈ 77.1 mM)	> 100000 nM	11000 nM	210 nM	ED50 (Mus musculus [6]): inactive
COc1cc([C@@H]2c3cc4c(cc3[C@@H](O[C@@H]3CC(N)C5OC(C)OCC5O3)[C@H]3COC(=O)[C@H]23)OCO4)cc(OC)c1O (stereo partly specified)	10 mg/mL (≈ 17.5 mM)	> 100000 nM	> 50000 nM	1300 nM	ED50 (Mus musculus [6]): inactive
COc1cc([C@@H]2c3cc4c(cc3C(OC3OC5COC(C)OC5C(O)C3N(C)C)C3COC(=O)[C@@H]32)OCO4)cc(OC)c1O (stereo partly specified)	15 mg/mL (≈ 24.4 mM)				EC50 (DNA topoisomerase II [7]): 56000 nM
COc1cc([C@@H]2c3cc4c(cc3[C@@H](OC3CC(NCCN)C5OC(C)OCC5O3)[C@H]3COC(=O)[C@H]23)OCO4)cc(OC)c1O (stereo partly specified)	40 mg/mL (≈ 65.1 mM)	> 100000 nM	> 10000 nM	1700 nM	ED50 (Mus musculus [6]): inactive
COc1cc([C@@H]2c3cc4c(cc3[C@@H](O[C@@H]3O[C@@H]5CO[C@@H](C)O[C@H]5[C@H](O)[C@H]3O)[C@H]3COC(=O)[C@H]23)OCO4)cc(OC)c1O [ETOPOSIDE]				200 nM	S [1]: 0.01 mg/mL; T/C max (Mus musculus [8]): 242%; ED50 (Mus musculus [4]; [11]): 5 mg/kg
COc1cc([C@@H]2c3cc4c(cc3[C@@H](OC3CC(N5CCOCC5)C5OC(C)OCC5O3)[C@H]3COC(=O)[C@H]23)OCO4)cc(OC)c1O (stereo partly specified)		> 1000 nM		> 1000 nM	S [9]: Insoluble; ED50 (Mus musculus [10]): inactive
COc1cc([C@@H]2c3cc4c(cc3[C@@H](OC3CC(N)C5OC(C)OCC5O3)[C@H]3COC(=O)[C@H]23)OCO4)cc(OC)c1O (stereo in doubt; 17)	11 mg/mL (≈ 19.2 mM)	> 100000 nM	> 10000 nM		T/C max (Mus musculus [8]): 300%; ED50 (Mus musculus [4]): 5 mg/kg; IC50 (L1210; l1210): 230 nM
COc1cc([C@@H]2c3cc4c(cc3[C@@H](OC3CC(NCC#N)C5OC(C)OCC5O3)[C@H]3COC(=O)[C@H]23)OCO4)cc(OC)c1O (stereo partly specified)		> 1000 nM	> 100000 nM	2000 nM	S [9]: Insoluble; T/C max (Mus musculus [8]): 186%; ED50 (Mus musculus [4]; [11]): 20 mg/kg
COc1cc([C@@H]2c3cc4c(cc3[C@@H](OC3CC(N)C(O)C(C)O3)[C@H]3COC(=O)[C@H]23)OCO4)cc(OC)c1O (stereo partly specified)	13 mg/mL (≈ 24.5 mM)	5600 nM	> 10000 nM	12000 nM	ED50 (Mus musculus [6]): inactive
